The source of these data is ChEMBL document CHEMBL4359856, “Strategies to develop selective CB2 receptor agonists from indole carboxamide synthetic cannabinoids” (Eur J Med Chem, 2019).

Test [1] addresses T1, Cannabinoid receptor 1 (Homo sapiens, UniProt P21554). Kind of test: Agonist activity at human CB1 receptor expressed in AtT-20 cells measured every 2 secs for 2 mins by FLIPR assay. The class given is cell-based. In outline: (§1)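 After vehicle subtraction, the change was taken as % of baseline. The final DMSO concentration was ≤0.1%. EC50 came from four-parameter concentration–response fits. Each experiment was run in duplicate, with at least three independent experiments; values are mean ± SEM.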

Test [2] has as its target T1, Cannabinoid receptor 1. Kind of test: Agonist activity at human CB1 receptor expressed in AtT-20 cells at 10 uM measured every 2 secs for 2 mins by FLIPR assay relative to control. Format: cell-based. As to conditions: read-out: Activity.
Test [3] deals with T2, Cannabinoid receptor 2 (Homo sapiens, UniProt P34972). The test is described as follows: Agonist activity at human CB2 receptor expressed in AtT-20 cells measured every 2 secs for 2 mins by FLIPR assay. Format: cell-based. In outline: as §1
T2 sequence (P34972 whole entry): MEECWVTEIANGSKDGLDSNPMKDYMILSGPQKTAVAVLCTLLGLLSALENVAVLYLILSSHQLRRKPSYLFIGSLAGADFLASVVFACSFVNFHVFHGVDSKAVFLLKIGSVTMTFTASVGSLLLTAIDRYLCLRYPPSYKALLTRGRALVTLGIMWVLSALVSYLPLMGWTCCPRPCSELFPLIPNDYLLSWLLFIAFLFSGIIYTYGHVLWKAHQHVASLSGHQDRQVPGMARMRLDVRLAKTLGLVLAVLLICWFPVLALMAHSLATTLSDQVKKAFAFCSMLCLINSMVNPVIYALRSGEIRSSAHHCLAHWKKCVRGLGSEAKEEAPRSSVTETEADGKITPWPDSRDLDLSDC
Test [4] deals with T2, Cannabinoid receptor 2. The test is described as follows: Agonist activity at human CB2 receptor expressed in AtT-20 cells at 1 uM measured every 2 secs for 2 mins by FLIPR assay relative to control. The class given is cell-based. In outline: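 In AtT-20 cells stably expressing human CB1 or CB2, membrane-potential dye fluorescence (530/565 nm) was recorded at 37 °C. After vehicle subtraction, the change was taken as % of baseline. The final DMSO concentration was ≤0.1%. EC50 came from four-parameter concentration–response fits. […] Each experiment was run in duplicate, with at least three independent experiments; values are mean ± SEM.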

The target in test [5] is T1, Cannabinoid receptor 1. The test is described as follows: Agonist activity at human CB1 receptor expressed in AtT-20 cells at 1 uM measured every 2 secs for 2 mins by FLIPR assay relative to control. The class given is cell-based. In outline:
as §1

In test [6] the target is T2, Cannabinoid receptor 2. The test is described as follows: Agonist activity at human CB2 receptor expressed in AtT-20 cells at 10 uM measured every 2 secs for 2 mins by FLIPR assay relative to control. The class given is cell-based.
Test [7] in a line: Selectivity index, ratio of EC50 for human CB1 receptor expressed in AtT-20 cells to EC50 for human CB2 receptor expressed in AtT-20 cells.

A value given as a limit tells only on which side of the number the result lay.

T1 sequence (P21554 whole entry): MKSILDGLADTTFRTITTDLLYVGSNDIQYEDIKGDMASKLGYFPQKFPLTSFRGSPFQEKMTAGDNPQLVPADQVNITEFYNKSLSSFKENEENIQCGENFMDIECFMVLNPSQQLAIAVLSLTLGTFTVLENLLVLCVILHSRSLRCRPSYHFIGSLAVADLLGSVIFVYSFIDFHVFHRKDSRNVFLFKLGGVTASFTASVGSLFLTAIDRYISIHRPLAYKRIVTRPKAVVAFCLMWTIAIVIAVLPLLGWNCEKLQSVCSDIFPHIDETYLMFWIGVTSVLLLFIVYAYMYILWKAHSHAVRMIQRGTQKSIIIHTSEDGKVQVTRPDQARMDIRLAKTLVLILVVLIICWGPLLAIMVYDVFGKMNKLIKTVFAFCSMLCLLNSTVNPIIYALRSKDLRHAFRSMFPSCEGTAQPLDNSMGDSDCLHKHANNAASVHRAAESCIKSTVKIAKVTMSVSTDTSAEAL

The term EC50 denotes the concentration giving half of the maximal effect. A higher EC50 goes with a need for much substance. By Emax is commonly meant the size of the effect at its maximum, as opposed to the concentration needed. Consider `CCCCCn1c(C(=O)N[C@H](C(N)=O)C(C)(C)C)cc2ccccc21`, for which the concentration for a half-maximal effect (EC50) on Cannabinoid receptor 1 [1] was greater than 10000 nM; at Cannabinoid receptor 2 [3], 189 nM. The activity at 10 µM on Cannabinoid receptor 1 [2] is less than 50%. Besides, the maximum response (Emax) at Cannabinoid receptor 2 [4] was determined as 73%.
For `COC(=O)[C@@H](NC(=O)c1cn(CCCCCO)c2ncccc12)C(C)(C)C`, the 50% effective concentration (EC50) was 234 nM at Cannabinoid receptor 1 [1] and 19 nM on Cannabinoid receptor 2 [3]. Also, on Cannabinoid receptor 1 [5], the maximum response (Emax) at 1 µM was 99%. The same compound returned a maximum response (Emax) on Cannabinoid receptor 2 [4] of 96%.
Consider `CCCCCn1c(C(=O)N[C@H](C(N)=O)C(C)C)cc2ccccc21`, for which, on Cannabinoid receptor 1 [2], the activity at 10 µM is less than 50%. In addition, the midpoint of the response on Cannabinoid receptor 2 [3], the EC50, lay at 741 nM. The compound also returned an Emax on Cannabinoid receptor 2 [4] of 74%.
Consider `CC(C)(C)[C@H](NC(=O)c1cn(CCCCCO)c2ncccc12)C(N)=O`, for which the results for the EC50 on Cannabinoid receptor 1 [1] and on Cannabinoid receptor 2 [3] were 491 nM and 50 nM, respectively. The same compound displayed an Emax at 1 µM on Cannabinoid receptor 1 [5] of 98%. This compound also came in with an Emax on Cannabinoid receptor 2 [4] of 96%.
With `CC(C)[C@H](NC(=O)c1cc2ccccc2n1CCCCCO)C(N)=O`, the activity at 10 µM on Cannabinoid receptor 1 [2] is less than 50%. This compound also registered an Activity on Cannabinoid receptor 2 [6] of less than 50%.
As for `O=C(NC12CC3CC(CC(C3)C1)C2)c1cn(CCCCCO)c2ncccc12`, the EC50 at Cannabinoid receptor 1 [1] is greater than 10000 nM; on Cannabinoid receptor 2 [3] it was 49 nM. Further, the activity at 10 µM at Cannabinoid receptor 1 [2] was less than 50%. The Emax on Cannabinoid receptor 2 [4] turned out to be 93%.
With `CC(C)(C)[C@H](NC(=O)c1cc2ccccc2n1CCCCCO)C(N)=O`, the activity at 10 µM at Cannabinoid receptor 1 [2] was less than 50%.
On the same count and under the same terms, the same measure for `CCCCCn1c(C(=O)N[C@H](C(=O)OC)C(C)(C)C)cc2ccccc21`: less than 50%; for `CCCCCn1c(C(=O)NC(C)(C)c2ccccc2)cc2ccccc21`: less than 50%.
With `CC(C)(C)[C@H](NC(=O)c1cc2ccccc2n1CCCCC(F)F)C(N)=O`, the activity at 10 µM on Cannabinoid receptor 1 [2] is less than 50%. Also, a half-maximal effect on Cannabinoid receptor 2 [3] (EC50) was put at 5460 nM. On Cannabinoid receptor 2 [4], this compound displayed an Emax of 128%.
Regarding `CCCCCn1c(C(=O)N[C@H](C(=O)OC)C(C)C)cc2ccccc21`, the activity at 10 µM at Cannabinoid receptor 1 [2] was less than 50%. This compound also registered a 50% effective concentration (EC50) on Cannabinoid receptor 2 [3] of 713 nM. Further, on Cannabinoid receptor 2 [4], the maximal response (Emax) amounted to 74%.
Regarding `CCCCCn1cc(C(=O)N[C@H](C(N)=O)C(C)(C)C)c2cccnc21`, the half-maximal effective concentration (EC50) at Cannabinoid receptor 1 [1] is 4 nM; at Cannabinoid receptor 2 [3], 5 nM. On Cannabinoid receptor 1 [5], this compound registered an Emax at 1 µM of 110%. Also, the Emax at Cannabinoid receptor 2 [4] is 94%.
On the same counts, the results for `CCCCCn1cc(C(=O)N[C@H](C(=O)OC)C(C)(C)C)c2cccnc21` are 1.7 nM, 4.3 nM, 103% and 102%.
For the compound `CCCCCn1cccc2c(C(=O)NC34CC5CC(CC(C5)C3)C4)cnc1-2`, the activity at 10 µM on Cannabinoid receptor 1 [2] is less than 50%. The same compound had an Activity at Cannabinoid receptor 2 [6] of less than 50%.
For `CCCCCn1cc(C(=O)NC(C)(C)c2ccccc2)c2cccnc21`, the concentration for a half-maximal effect (EC50) amounted to 35 nM at Cannabinoid receptor 1 [1] and 104 nM on Cannabinoid receptor 2 [3]. The Emax at 1 µM on Cannabinoid receptor 1 [5] amounted to 106%. Besides, the maximum response (Emax) at Cannabinoid receptor 2 [4] amounted to 96%.
The corresponding values for `CCCCCn1cc(C(=O)N[C@H](C(N)=O)C(C)C)c2cccnc21` are 121 nM, 58 nM, 117% and 103%.
As for `CCCCCn1c(C(=O)NC23CC4CC(CC(C4)C2)C3)cc2cccnc21`, at Cannabinoid receptor 1 [2], the activity at 10 µM was less than 50%. Moreover, the Activity on Cannabinoid receptor 2 [6] was less than 50%.
For the compound `CCCCCn1cc(C(=O)NC23CC4CC(CC(C4)C2)C3)c2cccnc21`, the EC50 at Cannabinoid receptor 1 [1] was found to be 152 nM; on Cannabinoid receptor 2 [3] it was 43 nM. On Cannabinoid receptor 1 [5], the Emax at 1 µM is 75%. The compound further displayed a maximal effect (Emax) at Cannabinoid receptor 2 [4] of 101%. Besides, in test [7], the “Ratio EC50” value came out at 3.5.
In the case of `CC(C)(NC(=O)c1cc2ccccc2n1CCCCCO)c1ccccc1`, the activity at 10 µM on Cannabinoid receptor 1 [2] is less than 50%. The compound also gave an EC50 at Cannabinoid receptor 2 [3] of 217 nM. The compound further came in with an Emax at Cannabinoid receptor 2 [4] of 88%.
For `CC(C)(NC(=O)c1cn(CCCCCO)c2ncccc12)c1ccccc1`, the EC50 at Cannabinoid receptor 1 [1] was determined as 466 nM; on Cannabinoid receptor 2 [3] it was 152 nM. Moreover, on Cannabinoid receptor 1 [5], the maximal response (Emax) at 1 µM is 110%. Moreover, at Cannabinoid receptor 2 [4], the Emax came to 95%.
With `CCCCCn1cc(C(=O)NC23CC4CC(CC(C4)C2)C3)c2ccccc21`, the EC50 on Cannabinoid receptor 1 [1] is 74 nM; at Cannabinoid receptor 2 [3], 96 nM. For the same compound, the Emax at 1 µM at Cannabinoid receptor 1 [5] is 108%. For the same compound, the Emax on Cannabinoid receptor 2 [4] was 85%.
Regarding `CCCCCn1cc(C(=O)N[C@H](C(=O)OC)C(C)C)c2cccnc21`, the figures for the half-maximal effective concentration (EC50) at Cannabinoid receptor 1 [1] and on Cannabinoid receptor 2 [3] were 56 nM and 15 nM, respectively. On Cannabinoid receptor 1 [5], the maximal response (Emax) at 1 µM amounted to 97%. Further, the Emax at Cannabinoid receptor 2 [4] worked out at 98%.
Consider `COC(=O)[C@@H](NC(=O)c1cc2ccccc2n1CCCCCO)C(C)C`, for which, on Cannabinoid receptor 1 [2], the activity at 10 µM was less than 50%. The compound further gave an Activity at Cannabinoid receptor 2 [6] of less than 50%.
Turning to `CCCCCn1c(C(=O)NC23CC4CC(CC(C4)C2)C3)cc2ccccc21`, at Cannabinoid receptor 1 [2], the activity at 10 µM is less than 50%.
In the case of `COC(=O)[C@@H](NC(=O)c1cc2ccccc2n1CCCCCO)C(C)(C)C`, the activity at 10 µM at Cannabinoid receptor 1 [2] is less than 50%. On Cannabinoid receptor 2 [6], this compound gave an Activity of less than 50%.
Compound `CCCCCCC(C)(C)c1ccc([C@@H]2C[C@H](O)CC[C@H]2CCCO)c(O)c1` registered an Emax at Cannabinoid receptor 2 [4] of 106%.
For `CCCCCn1nc(C(=O)NC23CC4CC(CC(C4)C2)C3)c2cccnc21`, the 50% effective concentration (EC50) came to 824 nM at Cannabinoid receptor 1 [1] and 122 nM on Cannabinoid receptor 2 [3]. The compound also gave an Emax at 1 µM at Cannabinoid receptor 1 [5] of 97%. This compound also yielded a maximum response (Emax) on Cannabinoid receptor 2 [4] of 104%. Besides, the “Ratio EC50” value in test [7] was 7.
